Results pooled from the literature.
Lines come from different studies, so protocols differ.
Adora2a: Adenosine receptor A2a (Adora2a, Rattus norvegicus, UniProt P30543)
AGTR2: Type-2 angiotensin II receptor (AGTR2, Homo sapiens, UniProt P50052)

| SMILES | target | test | setting | Ki [µM] |
| --- | --- | --- | --- | --- |
| N#Cc1c(N)nc(SCc2cccc(C(=O)O)c2)c(C#N)c1-c1ccccc1 | Adora2a | ligand displacement, radioligand | cell membranes | 0.634 |
| CCc1ccc(C(=O)N[C@H](C(=O)O)C(C)CC)cc1C(=O)N(Cc1ccccc1)Cc1ccccc1 (stereo in doubt) | AGTR2 | ligand displacement in cells, radioligand |  | 4.4 |
| CCc1nc2cc(OCCCCN3CCC(c4cccc(Cl)c4Cl)CC3)ccc2s1 | Sodium-dependent serotonin transporter (SLC6A4, Homo sapiens, UniProt P31645) | ligand displacement, radioligand |  | 0.58 |
| Fc1ccc(C2=Nn3c(nnc3-c3cccc(Br)c3)SC2)cc1 | Urease (Canavalia ensiformis, UniProt P07374) | enzyme activity, inhibitor |  | 3.62 |
| CCC(C)N1CCCn2c1nc1c2c(=O)n(C)c(=O)n1C (centres unmarked) | Adora2a | ligand displacement, radioligand | cell membranes | 4.64 |
| O=C1c2ccccc2CCCN1CCCCN1CCN(c2ccccn2)CC1 | D(1A) dopamine receptor (DRD1, Homo sapiens, UniProt P21728) | cell-free assay, radioligand |  | 1.26 |
| CCCC[C@H](NC(=O)[C@H](C)c1c(C)[nH]c2ccc(O)cc12)c1ncc(-c2cc3ccccc3nc2OC)[nH]1 | Prostaglandin E2 receptor EP1 subtype (PTGER1, Homo sapiens, UniProt P34995) | cell-free assay |  | 2.25 |
| N#Cc1c(N)nc(SCC(N)=O)c(C#N)c1-c1cccc(O)c1 | Adora2a | ligand displacement, radioligand | cell membranes | 0.751 |
| C#CCN1CCCn2c1nc1c2c(=O)n(C)c(=O)n1C | Adora2a | ligand displacement, radioligand | cell membranes | 7.4 |
| COc1ccc(-c2c(C#N)c(N)nc(SCC(N)=O)c2C#N)cc1 | Adora2a | ligand displacement, radioligand | cell membranes | 1.47 |
| CCC(C)[C@H](NC(=O)c1cccc(C(=O)N(C)Cc2ccccc2)c1)C(=O)O (stereo in doubt) | AGTR2 | ligand displacement in cells, radioligand |  | 9 |
| CCCCOC(=O)NS(=O)(=O)c1sc(CC(C)C)cc1-c1ccc(OC(F)(F)F)c(Cn2ccnc2)c1 | AGTR2 | ligand displacement, radioligand | cell membranes | 0.28 |
| CCC(C)[C@H](NC(=O)c1cccc(C(=O)N(CC)Cc2ccccc2)c1)C(=O)O (stereo in doubt) | AGTR2 | ligand displacement in cells, radioligand |  | 11 |
| COc1ccc(-c2c(C#N)c(N)nc(SCc3cccc(C)n3)c2C#N)cc1 | Adora2a | ligand displacement, radioligand | cell membranes | 0.048 |
| CCCN1CCCn2c1nc1c2c(=O)n(C)c(=O)n1C | Adora2a | ligand displacement, radioligand | cell membranes | 1.29 |
| CCC(C)[C@H](NC(=O)c1ccc(C(=O)N(C)Cc2ccccc2)cc1)C(=O)O (stereo in doubt) | AGTR2 | ligand displacement in cells, radioligand |  | > 100 |
| CC(C)CCCC(C)N1CCCn2c1nc1c2c(=O)n(C)c(=O)n1C (centres unmarked) | Adora2a | ligand displacement, radioligand | cell membranes | 2.03 |
| CCc1ccc(C(=O)N[C@H](C(=O)O)C(C)CC)cc1C(=O)N(CC)Cc1ccccc1 (stereo in doubt) | AGTR2 | ligand displacement in cells, radioligand |  | 8.3 |
| CC(C)CN1CCCn2c1nc1c2c(=O)n(C)c(=O)n1C | Adora2a | ligand displacement, radioligand | cell membranes | 0.87 |
| Cc1cccc(CSc2nc(N)c(C#N)c(-c3cccc(O)c3)c2C#N)n1 | Adora2a | ligand displacement, radioligand | cell membranes | 0.0206 |
| CCCCCN1CCCn2c1nc1c2c(=O)n(C)c(=O)n1C | Adora2a | ligand displacement, radioligand | cell membranes | 3.06 |
| CCC(C)[C@H](NC(=O)c1cccc(C(=O)N(CC)CC)c1)C(=O)O (stereo in doubt) | AGTR2 | ligand displacement in cells, radioligand |  | 22 |
| CCCCn1c(=O)c2[nH]c(C34CC5CC(CC3C5)C4)nc2n(CCCO)c1=O | Adora2a | ligand displacement, radioligand | cell membranes | 0.371 |
| CCC(C)[C@H](NC(=O)c1ccc(C)c(C(=O)N(C)Cc2ccccc2)c1)C(=O)O (stereo in doubt) | AGTR2 | ligand displacement in cells, radioligand |  | 7.6 |
| CCN1CCCn2c1nc1c2c(=O)n(C)c(=O)n1C | Adora2a | ligand displacement, radioligand | cell membranes | 2.65 |
| COc1cccc(-c2c(C#N)c(N)nc(SCc3cccc(C)n3)c2C#N)c1 | Adora2a | ligand displacement, radioligand | cell membranes | 0.0483 |
